In ChEMBL document CHEMBL1129034, “Novel N6-(substituted-phenylcarbamoyl)adenosine-5'-uronamides as potent agonists for A3 adenosine receptors” (J Med Chem, 1996):

Columns and labels:
Adenosine receptor A2a = Adenosine receptor A2a (Rattus norvegicus, UniProt P30543); experiment: Displacement of [3H]-CGS- 21680 from Adenosine A2A receptor in rat striatal homogenates
In short: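 Rat striatal homogenates labelled with [3H]CGS 21680 for A2A; IC50 by probit analysis over at least six concentrations, Ki via Cheng-Prusoff using Kd 18.5 nM; n = 3-4, Ki ± SEM in nM.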

Adenosine receptor A1 = target: T1, Adenosine receptor A1 (Rattus norvegicus, UniProt P25099); experiment: Displacement of [3H]CHA from Adenosine A1 receptor in rat brain homogenates; assay type: tissue-based
T1 sequence (P25099 whole entry): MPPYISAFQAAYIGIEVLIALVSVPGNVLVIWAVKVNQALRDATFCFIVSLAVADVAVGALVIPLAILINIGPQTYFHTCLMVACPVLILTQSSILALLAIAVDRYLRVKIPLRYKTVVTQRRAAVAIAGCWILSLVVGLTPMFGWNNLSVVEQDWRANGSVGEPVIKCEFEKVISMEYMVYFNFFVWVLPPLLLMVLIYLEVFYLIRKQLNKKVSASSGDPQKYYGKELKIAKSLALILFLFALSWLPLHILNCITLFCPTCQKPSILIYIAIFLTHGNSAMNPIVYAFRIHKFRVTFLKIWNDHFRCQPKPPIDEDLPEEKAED

Adenosine receptor A3 = target: T2, Adenosine receptor A3 (Rattus norvegicus, UniProt P28647); experiment: Displacement of [125I]AB-MECA from cloned rat Adenosine A3 receptor in stably transfected CHO cells; assay type: cell-based
T2 sequence (P28647 whole entry): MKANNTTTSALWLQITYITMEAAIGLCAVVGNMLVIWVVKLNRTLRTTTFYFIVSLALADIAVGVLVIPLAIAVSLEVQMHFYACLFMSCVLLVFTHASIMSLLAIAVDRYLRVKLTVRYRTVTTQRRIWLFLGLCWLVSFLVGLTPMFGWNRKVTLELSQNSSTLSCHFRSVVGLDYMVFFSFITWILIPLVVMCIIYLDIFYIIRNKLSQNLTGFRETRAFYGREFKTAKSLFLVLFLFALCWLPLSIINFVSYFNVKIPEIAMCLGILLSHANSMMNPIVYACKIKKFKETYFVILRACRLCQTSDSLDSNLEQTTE
In short: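 Membranes from CHO cells stably expressing rat A3 receptor, labelled with [125I]AB-MECA; IC50 by probit analysis from at least six concentrations, converted to Ki by Cheng-Prusoff with Kd 1.48 nM; n = 3, Ki ± SEM in nM.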

[1] = target: Adenosine receptor A2a and A3 (Rattus norvegicus) (UniProt P30543+P28647); experiment: Selectivity, ratio between A2A receptor binding affinity / A3 receptor binding affinity; assay type: protein assay
Chain of Adenosine receptor A2a and A3 (Rattus norvegicus) (P30543 whole entry, looked up, one chain of several): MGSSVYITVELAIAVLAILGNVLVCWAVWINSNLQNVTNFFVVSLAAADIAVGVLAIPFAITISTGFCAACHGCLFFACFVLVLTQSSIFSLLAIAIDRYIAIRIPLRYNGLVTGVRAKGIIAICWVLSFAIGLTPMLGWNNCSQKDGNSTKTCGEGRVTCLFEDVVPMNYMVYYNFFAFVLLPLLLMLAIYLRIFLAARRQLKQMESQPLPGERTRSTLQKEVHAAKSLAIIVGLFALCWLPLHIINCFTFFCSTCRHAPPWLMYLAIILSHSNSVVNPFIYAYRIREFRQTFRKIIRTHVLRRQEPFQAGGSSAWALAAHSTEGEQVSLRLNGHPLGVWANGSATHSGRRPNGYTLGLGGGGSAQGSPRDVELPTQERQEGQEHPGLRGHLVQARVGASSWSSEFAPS

[2] = target: Adenosine receptors; A1 & A3 (Rattus norvegicus) (UniProt P25099+P28647); experiment: Selectivity, ratio between A1 receptor binding affinity / A3 receptor binding affinity; assay type: protein assay

Chain of Adenosine receptor A2a (P30543 whole entry): as the sequence (P30543 whole entry, looked up, one chain of several) above

| Ki (Adenosine receptor A2a) [nM] | Ki (Adenosine receptor A1) [nM] | Ki (Adenosine receptor A3) [nM] | Selectivity [1] | Selectivity [2] | Compound |
| --- | --- | --- | --- | --- | --- |
| 286 | 252 | 275 | 1 | 0.9 | CCNC(=O)[C@H]1O[C@@H](n2cnc3c(NC(=O)Nc4cccc(Br)c4)ncnc32)[C@H](O)[C@@H]1O |
| 528 | 77 | 34 | 15 | 2.2 | CCNC(=O)[C@H]1O[C@@H](n2cnc3c(NC(=O)Nc4ccccc4F)ncnc32)[C@H](O)[C@@H]1O |
| 351 | 124 | 32.3 | 11 | 3.8 | CCNC(=O)[C@H]1O[C@@H](n2cnc3c(NC(=O)Nc4ccc(C)cc4)ncnc32)[C@H](O)[C@@H]1O |
| 440 | 179 | 32 | 14 | 5.6 | CCNC(=O)[C@H]1O[C@@H](n2cnc3c(NC(=O)Nc4ccccc4I)ncnc32)[C@H](O)[C@@H]1O |
| 5360 | 110 | 39 | 140 | 2.8 | CCNC(=O)[C@H]1O[C@@H](n2cnc3c(NC(=O)Nc4ccccc4)ncnc32)[C@H](O)[C@@H]1O |
| 3670 | 1440 | 1930 | 1.9 | 0.75 | CCNC(=O)[C@H]1O[C@@H](n2cnc3c(NC(=O)NC(C)(C)C)ncnc32)[C@H](O)[C@@H]1O |
| 611 | 103 | 39 | 16 | 2.6 | CCNC(=O)[C@H]1O[C@@H](n2cnc3c(NC(=O)Nc4cccc(F)c4)ncnc32)[C@H](O)[C@@H]1O |
| 1340 | 111 | 7.4 | 180 | 15 | CCNC(=O)[C@H]1O[C@@H](n2cnc3c(NC(=O)Nc4ccccc4Cl)ncnc32)[C@H](O)[C@@H]1O |
| 1380 | 85 | 19 | 72 | 4.4 | CCNC(=O)[C@H]1O[C@@H](n2cnc3c(NC(=O)Nc4ccc(F)cc4)ncnc32)[C@H](O)[C@@H]1O |
| 420 | 45 | 4.4 | 96 | 10 | CCNC(=O)[C@H]1O[C@@H](n2cnc3c(NC(=O)Nc4cccc(Cl)c4)ncnc32)[C@H](O)[C@@H]1O |

More lines, now with the values behind:

| Compound | Ki (Adenosine receptor A2a) [nM] | Ki (Adenosine receptor A1) [nM] | Ki (Adenosine receptor A3) [nM] | Selectivity [1] | Selectivity [2] |
| --- | --- | --- | --- | --- | --- |
| CCNC(=O)[C@H]1O[C@@H](n2cnc3c(NC(=O)Nc4ccc(Cl)cc4)ncnc32)[C@H](O)[C@@H]1O | 1490 | 72 | 114 | 13 | 0.6 |
| CCNC(=O)[C@H]1O[C@@H](n2cnc3c(NC(=O)Nc4ccc(I)cc4)ncnc32)[C@H](O)[C@@H]1O | 561 | 64 | 101 | 5.6 | 0.6 |
| CCNC(=O)[C@H]1OC(n2cnc3c(NC(=O)Nc4ccc(C(F)(F)F)cc4)ncnc32)[C@H](O)[C@@H]1O (some centres undefined) | 4830 | 739 | 150 | 32 | 4.9 |
| CCNC(=O)[C@H]1O[C@@H](n2cnc3c(NC(=O)Nc4ccccc4OC)ncnc32)[C@H](O)[C@@H]1O | 1160 | 73 | 30 | 38 | 2.4 |
| CNC(=O)[C@H]1O[C@@H](n2cnc3c(NC(=O)Nc4cccc(Cl)c4)ncnc32)[C@H](O)[C@@H]1O | 6700 | 550 | 115 | 58 | 4.8 |
| CCNC(=O)[C@H]1OC(n2cnc3c(NC(=O)Nc4cccc(C(F)(F)F)c4)ncnc32)[C@H](O)[C@@H]1O (some centres undefined) | 2300 | 700 | 77 | 30 | 9.1 |
| CCNC(=O)[C@H]1O[C@@H](n2cnc3c(NC(=O)Nc4cccc(OC)c4)ncnc32)[C@H](O)[C@@H]1O | 3860 | 113 | 42 | 92 | 2.7 |
| CCCCCCCCNC(=O)Nc1ncnc2c1ncn2[C@@H]1O[C@H](C(=O)NCC)[C@@H](O)[C@H]1O | 3070 | 448 | 326 | 9.4 | 1.4 |
| CNC(=O)[C@H]1O[C@@H](n2cnc3c(NC(=O)Nc4ccc(OC)cc4)ncnc32)[C@H](O)[C@@H]1O | 8750 | 491 | 56 | 160 | 8.8 |
| CCNC(=O)[C@H]1O[C@@H](n2cnc3c(NC(=O)Nc4ccccc4C(F)(F)F)ncnc32)[C@H](O)[C@@H]1O | 10000 | 384 | 54 | 190 | 7.4 |
| CCNC(=O)[C@H]1O[C@@H](n2cnc3c(NC(=O)Nc4cccc(I)c4)ncnc32)[C@H](O)[C@@H]1O | 3940 | – | 30 | 130 | 0.5 |
| CCNC(=O)[C@H]1O[C@@H](n2cnc3c(NC(=O)Nc4ccc(OC)cc4)ncnc32)[C@H](O)[C@@H]1O | 3360 | 33 | 6.6 | 510 | 4.9 |
